Screening data as filed in PubChem.
SENP6 block – SENP6 protease inhibitors, primary screen, biochemical, luminescence, uHTS | AID 2599, 2010 | 330,000 compounds, 1.8% hits | Sentrin-specific protease 6 (Homo sapiens), Q9GZR1 | Recombinant SENP6 catalytic domain, aminoluciferin luminescence | inhibition, % at 10 µM;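 active = inhibition above about 50% at the single tested dose, limit read from the data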;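 note: plate controls were DMSO wells with enzyme for no effect and DMSO wells lacking enzyme for full effect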
Target sequence (Q9GZR1 628-1112 limits assumed): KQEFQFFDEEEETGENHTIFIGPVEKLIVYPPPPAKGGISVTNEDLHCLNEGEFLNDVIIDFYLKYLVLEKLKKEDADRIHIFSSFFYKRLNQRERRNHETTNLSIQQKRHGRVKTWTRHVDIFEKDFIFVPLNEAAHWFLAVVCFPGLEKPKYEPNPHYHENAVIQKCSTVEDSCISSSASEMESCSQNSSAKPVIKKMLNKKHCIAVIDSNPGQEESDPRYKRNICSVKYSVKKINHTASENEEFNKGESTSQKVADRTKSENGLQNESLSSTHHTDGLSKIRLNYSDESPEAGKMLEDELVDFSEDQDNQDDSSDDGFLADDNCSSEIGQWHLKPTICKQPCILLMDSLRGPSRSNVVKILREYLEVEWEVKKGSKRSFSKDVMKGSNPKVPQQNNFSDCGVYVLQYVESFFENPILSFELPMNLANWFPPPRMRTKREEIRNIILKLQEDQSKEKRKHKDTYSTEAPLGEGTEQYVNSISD
SENP1 FRET inh – human SENP1 catalytic domain inhibitors, primary screen, biochemical, FRET, uHTS; recombinant SENP1 catalytic domain, CyPet-SUMO1-YPet FRET cleavage; inhibition, % at 10 µM; 360,000 compounds, 0.21% hits;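 active = inhibition at least 30% at 10 µM, raw YFP signal under a set limit, fluorescence ratio 0.5 to 1.5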;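 note: 0% = enzyme with DMSO and 100% = no enzyme wells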
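System: Recombinant human SENP1 catalytic domain, His6-tagged | Incubation: Enzyme reaction for 50 min at room temperature, dark | Medium: Tris pH 8 with BME, BSA, NP40 and catalase | Also added: 25 nM SUMO1 FRET substrate | Compound: 10 µM single point, 0.5% DMSO | Measured by: FRET fluorescence in CFP and YFP emission channels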
SENP7 inh – SENP7 protease inhibitors, primary screen, biochemical, luminescence, uHTS | inhibition, % at 5 µM | recombinant SENP7, Z-RLRGG-aminoluciferin luminescence, 40 min | Sentrin-specific protease 7 (Homo sapiens), Q9BQF6 | 330,000 compounds, 1.5% hits | AID 434973, 2010;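 active = inhibition above about 50% at the single test dose, limit read from the data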;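 note: plate controls were DMSO with enzyme for no effect and no enzyme buffer wells for full effect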
SENP8 block-1 – human SENP8 protease inhibitors, primary screen, biochemical, fluorescence, Nedd8 protein substrate, uHTS; Sentrin-specific protease 8 (Homo sapiens), Q96LD8; recombinant SENP8; inhibition, % at 20 µM; 360,000 compounds, 0.64% hits; AID 602440, 2012; in the data active = inhibition mostly above about 40%, no sharp cut-off; inactive = mostly below about 27%
Target sequence (Q96LD8 whole entry, looked up): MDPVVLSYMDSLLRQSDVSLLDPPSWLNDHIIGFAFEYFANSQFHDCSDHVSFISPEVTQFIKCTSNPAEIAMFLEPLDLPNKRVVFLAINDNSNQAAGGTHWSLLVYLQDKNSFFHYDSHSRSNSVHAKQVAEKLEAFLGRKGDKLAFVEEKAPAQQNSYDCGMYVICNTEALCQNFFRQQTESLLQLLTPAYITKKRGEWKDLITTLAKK
SENP8 block-2 – SENP8 protease inhibitors, primary screen, biochemical, luminescence; AID 2540, 2010; purified SENP8, Z-RLRGG-aminoluciferin cleavage; 330,000 compounds, 1.2% hits; inhibition, % at 10 µM; in the data active = inhibition above about 50%
Platelet DG rel – inhibitors of platelet dense granule secretion, primary screen, cell-based, MLPCN, human platelets. human platelet-rich plasma, SFLLRN dense granule ATP release, luminescence. inhibition, %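 (compounds screened at 7.5 µM in platelet-rich plasma)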. 300,000 compounds, 0.22% hits. AID 1663, 2009;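 active = mean replicate score, as percent of positive control, at or above 50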
SENP8 conf – SENP8 protease inhibitors, retest, confirmation, biochemical, luminescence, single concentration; 6,200 compounds, 40% hits; Recombinant SENP8, Z-RLRGG-aminoluciferin luminescence, 60 min; shares compounds with SENP7 inh; inhibition, % at 12.5 µM;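 active = mean inhibition across replicates above about 50%, limit read from the data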
SENP6 conf – SENP6 protease inhibitors, confirmation, biochemical, luminescence, single concentration; recombinant SENP6, Z-RLRGG-aminoluciferin luminescence; 6,200 compounds, 58% hits; shares compounds with SENP7 inh; AID 488915, 2010; inhibition, % at 12.5 µM
SENP7 conf – SENP7 protease inhibitors, retest, confirmation, biochemical, luminescence, single concentration. shares compounds with SENP7 inh. recombinant SENP7, Z-RLRGG-aminoluciferin luminescence, 40 min. inhibition, % at 12.5 µM. 6,200 compounds, 69% hits
Casp3 SENP sel – caspase-3 protease inhibitors, confirmation, selectivity assay for SENP inhibitor project, biochemical, single concentration | shares compounds with SENP7 inh | purified caspase-3, Z-DEVD-aminoluciferin luminescence, 60 min | inhibition, % at 12.5 µM | 6,200 compounds, 60% hits | AID 488918, 2010;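 active = mean inhibition above about 50%, limit read from the data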;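 note: plate controls were enzyme with DMSO for no effect and wells without caspase-3 for full effect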
SENP luc ctr – luminescence interference (SENP counter-screen); shares compounds with SENP7 inh; Pre-incubated SENP8/Z-RLRGG-aminoluciferin, luciferase luminescence interference; inhibition, % at 12.5 µM; 6,200 compounds, 39% hits;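 active = mean inhibition above about 50% when retested at one dose, limit read from the data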;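 note: plate controls were DMSO wells with completed reaction for no effect and substrate without enzyme for full effect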
* marks the source's active call; other numbers are inactive results; ? = inconclusive; . = no result given. Only some compounds are listed: those with a hit (about 2.6% of all), similar ones and a draw of the others.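 Rule for the calls, unless noted: active = mean inhibition above about 50% in the one-dose retest (limit read from the data); inactive = the rest.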

SMILES | SENP6 block | SENP1 FRET inh | SENP7 inh | SENP8 block-1 | SENP8 block-2 | Platelet DG rel | SENP8 conf | SENP6 conf | SENP7 conf | Casp3 SENP sel | SENP luc ctr
COc1ccc(-c2nc(C#N)c(N3CCCCCC3)o2)cc1 | -5 | 3 | 84* | -305 | 0 | 4 | 1 | 1 | -2 | -4 | -5
Cc1noc(C)c1-c1ccc(C(=O)NC2CCCCC2)c2occc12 | . | -2 | . | -8 | . | . | . | . | . | . | .
CC(=O)c1sc(NC(=O)c2ccccc2F)nc1C | 83* | 4 | 87* | 3 | 83* | 5 | 86* | 84* | 97* | 93* | 85*
COc1ccc(-c2nc3c(Br)c(N)c(Br)cc3o2)cc1 | 4 | -3 | 80* | -56 | 4 | . | -8 | -12 | 12 | 38 | -11
CC(NC(=O)C(=O)c1cn(CC(=O)N2CCOCC2)c2ccccc12)c1ccccc1 (stereo unspecified) | -5 | 4 | -3 | 2 | 5 | 16 | . | . | . | . | .
COc1ccc(-n2ncc3c(N(C)C4CCCCC4)ncnc32)cc1 | 48 | 1 | 47 | -166 | 43 | 1 | . | . | . | . | .
CC(=O)c1ccc(N(C)C)cc1 | -10 | 0 | -15 | 1 | -6 | -1 | . | . | . | . | .
COCCNC(=S)NN=C1CCC(c2ccccc2)CC1 (stereo unspecified) | 9 | 0 | -5 | 14 | 5 | 6 | . | . | . | . | .
COc1cccc2sc3cc(NCc4ccc5c(c4)OCO5)ccc3c(=O)c12 | 11 | -63 | 58* | -487 | 14 | . | 2 | 2 | 3 | 15 | 12
Nc1c(Cl)ncnc1N/N=C/c1cccc(O)c1 | 56* | -3 | 34 | -198 | 25 | 15 | 40 | 36 | 70* | 68* | 25
Cc1csc(NC(=O)c2ccc(C(=O)Nc3nc(C)cs3)cc2)n1 | 25 | . | 14 | . | 17 | -9 | . | . | . | . | .
OCCNC(=S)Nc1cc(Cl)cc(Cl)c1 | -14 | 1 | -6 | 23 | -5 | 10 | . | . | . | . | .
COc1cc(/C=N/NC(=S)Nc2cccc(C(=O)O)c2)ccc1O | 15 | -2 | 6 | -136 | -3 | 27 | . | . | . | . | .
COc1ccc(-c2nc3ccccc3c(=O)o2)cc1OC | -14 | -1 | -17 | -106 | -10 | -1 | . | . | . | . | .
O=C(O)C1C2C=CC(C2)C1C(=O)Nc1ccc2c(c1)OCCO2 (stereo unspecified) | -2 | -1 | 3 | 14 | -1 | -2 | . | . | . | . | .
Cc1ccc(O)c(-c2cc(-c3ccccc3F)[nH]n2)c1 | 62* | 0 | 55* | 23 | 57* | -30 | 66* | 72* | 92* | 28 | 14
C/C(=N\NC(=O)c1n[nH]c2c1CCC2)c1ccco1 | 69* | 1 | 60* | 9 | 55* | 31 | 12 | 68* | 91* | 91* | 65*
O=C(O)c1ccc(NC2=C/C(=N/S(=O)(=O)c3ccccc3)c3ccccc3C2=O)cc1 | 93* | 2 | 60* | 61* | 87* | . | 95* | 98* | 92* | 19 | 7
CCCC(=O)Nc1nc2ccc(C(=O)OCC)cc2s1 | -1 | -11 | -7 | -4 | 1 | 0 | . | . | . | . | .
CN=c1scc(-c2cccs2)n1/N=C/c1ccccc1O | 96* | -1 | 95* | -40 | 94* | 12 | 50 | 94* | 102* | 94* | 19
CCCCc1ccc(NC(=S)NCc2ccc(OC)cc2)cc1 | -24 | 2 | -6 | 20 | -6 | 7 | . | . | . | . | .
Nc1ncccc1OCc1ccc(Cl)c(Cl)c1 | 75* | 1 | 81* | 31 | 70* | -3 | 79* | 79* | 94* | 75* | 81*
COc1ccc(NC(=O)c2cc3ccccc3cc2O)cc1 | 51* | -22 | 13 | 20 | 50 | 16 | 25 | 33 | 88* | 44 | 8
Oc1cccc(/C=N/Nc2cc(N3CCCC3)nc(N3CCCC3)n2)c1 | 57* | -18 | 51* | -27 | 10 | 6 | 16 | 66* | 27 | 4 | 11
O=C(Nc1sc2c(c1C(=O)O)CCC2)c1ccco1 | 97* | 1 | 91* | -81 | 91* | 5 | 94* | 94* | 101* | 96* | 93*
SMILES | SENP6 block | SENP1 FRET inh | SENP7 inh | SENP8 block-1 | SENP8 block-2 | Platelet DG rel | SENP8 conf | SENP6 conf | SENP7 conf | Casp3 SENP sel | SENP luc ctr
Cc1nc2cc(NC(=O)Nc3ccccc3Cl)ccc2n1C | 88* | 1 | 97* | 6 | 93* | ? | 86* | 92* | 99* | 94* | 91*
O=c1[nH]c(/C=C/c2cccc3ccccc23)nc2ccccc12 | -8 | -36 | -2 | -432 | -11 | 4 | . | . | . | . | .
COc1ccc(-c2nc3ccccc3nc2-c2ccc(OC)cc2)cc1 | -5 | -92 | 2 | -306 | -1 | -1 | . | . | . | . | .
O=c1oc2cc(OCc3c(F)cccc3Cl)ccc2cc1-c1ccccn1 | -27 | -58 | -11 | -389 | -10 | 2 | . | . | . | . | .
Cc1ccc2[nH]c3c(c2c1)CN(C(=O)CN1CCCc2ccccc21)CC3 | 95* | -21 | 34 | -14 | 36 | 0 | -9 | -6 | -7 | 2 | 1
Cc1cccc(C(=O)Nc2ccc(C(=O)N/N=C/c3ccc4c(c3)OCO4)cc2)c1 | -3 | -1 | -1 | -281 | 2 | 8 | . | . | . | . | .
NC(=O)c1c(NC(=O)c2ccccc2)sc2c1CCC2 | 57* | -5 | 12 | -126 | 41 | 4 | -5 | 15 | 83* | 42 | 0
CCOc1ccc(CCNC(=O)COC(=O)c2ccc(C)c([N+](=O)[O-])c2)cc1OCC | -1 | 2 | 1 | 5 | 4 | -7 | . | . | . | . | .
N#Cc1ccsc1NC(=O)COc1ccc(-c2nnco2)cc1 | 87* | -6 | 71* | -37 | 70* | 4 | -23 | 66* | 93* | 87* | 22
